Assay outcomes (PubChem BioAssay)
Only some compounds are listed: those with a hit (about 3.7% of all), similar ones and a draw of the others.
rCAG RNA binder = binds r(CAG) RNA repeats | r(CAG) RNA repeat, TO-PRO-1 dye displacement fluorescence | inhibition, % at 3 µM | 370,000 tested, 1.3% active | AID 651821;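 active = inhibition above the plate cutoff, the mean of all test compounds on that plate plus 3 SD, cut at about 35% in these data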;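 also: 0% = DMSO alone and 100% = 100 µM mitoxantrone as full dye displacement; higher means more dye released from RNA so lower well fluorescence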
TAAR1 ag = human TAAR1 agonism. 360,000 tested, 0.99% active. activation, % at 3 µM. Q96RJ0. CHO RD-HGA16 TAAR1, Fluo-8 calcium fluorescence; vehicle wells 0%, saturating PEA agonist 100%;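 active = activation above the mean activation of all test compounds in the run plus 3 SD, cut at about 38% in these data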
Target sequence (Q96RJ0 whole entry, looked up): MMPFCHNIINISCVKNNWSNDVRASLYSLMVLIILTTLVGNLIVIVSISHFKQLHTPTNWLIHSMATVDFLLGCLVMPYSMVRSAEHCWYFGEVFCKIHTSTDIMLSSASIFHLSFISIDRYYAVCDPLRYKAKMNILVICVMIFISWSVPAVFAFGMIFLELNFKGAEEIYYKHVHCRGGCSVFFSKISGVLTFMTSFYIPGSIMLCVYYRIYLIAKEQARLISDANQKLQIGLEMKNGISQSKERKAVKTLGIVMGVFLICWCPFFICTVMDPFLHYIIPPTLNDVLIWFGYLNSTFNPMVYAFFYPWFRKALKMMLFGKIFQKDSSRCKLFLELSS
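System: CHO-derived RD-HGA16 cells with stable Gα16 and human TAAR1 / Times: 17-24 h plating, Fluo-8 75 min 37 °C, 30 min RT / Technique: calcium-sensitive Fluo-8 signal, excitation 470-495, emission 515-575 nm / Measure: % activation relative to PEA EC100 response / Benchmarks: DMSO and PEA EC100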
HCV core dimer = blocks dimerization of HCV core protein. inhibition, % at 5 µM. 300,000 tested, 0.33% active. TR-FRET GST/Flag-core106 dimerization, 1536-well. AID 1899;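 active = inhibition above the mean of all tested compounds plus 3 SD, set per screening campaign, cut at about 45% in these data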
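Assay system: tagged HCV core106 pair (GST and Flag); medium: KF-containing HEPES buffer, pH 7.45, DTT, CHAPS, BSA; also added: Eu donor and XL665 acceptor anti-tag antibodies; dosing: 5 µM single dose; timing: compound-protein-antibody incubation 4 h at 22.5 °C; signal: TR-FRET 671 and 617 nm emission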
HCV NS3 hel inh = inhibitors of Hepatitis C virus NS3 helicase; NS3 helicase DNA unwinding, Cy5 molecular beacon fluorescence; inhibition, % at 10.9 µM; 290,000 tested, 0.56% active;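 active = inhibition above the mean of all tested compounds plus 3 SD, set per campaign, cut at about 35% in these data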;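 also: 0% = DMSO wells and 100% = thioflavine S control wells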
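System: HCV NS3 helicase fragment; control set: DMSO and thioflavine S; technique: Cy5 fluorescence at 0 and 60 min, beacon hairpin quenching; reagent: beacon DNA duplex substrate plus ATP; replicates: singlicate; schedule: 1 h reaction at 25 °C, ATP-initiated; medium: MOPS buffer pH 6.5 with MgCl2, DTT, Tween20, BSA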
TAAR1 antag = human TAAR1 antagonism; AID 624466; inhibition, % at 3 µM; Q96RJ0; 360,000 tested, 1.5% active; CHO RD-HGA16 TAAR1, Fluo-8 calcium fluorescence, antagonist;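 active = inhibition above a per-plate cutoff, the mean inhibition of test compounds on that plate plus 3 SD, cut at about 49% in these data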;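 also: 0% = DMSO plus EC80 beta-PEA response and 100% = DMSO alone without agonist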
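Test system – hTAAR1-expressing CHO RD-HGA16 cells, Gα16-coupled · Reagent – β-PEA at EC80 concentration, post-compound challenge · Compound dosing – 3 µM, single point · Timing – 140 s kinetic read after compound, 140 s after agonist · Detection – Fluo-8 intracellular calcium dye fluorescence, real-time kinetic reads · Control set – DMSO and EC80 PEA controls · Repeats – n of 1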
The depositor's hits bear a star.

How did O=C(CCN1C(=O)NC2(CCCC2)C1=O)Nc1ccc(-c2nc3ccccc3s2)cc1 do in these assays?
rCAG RNA binder: 5; TAAR1 ag: 28; TAAR1 antag: 68*

Results for C[C@H]1CCCN1c1cccc2c1S(=O)(=O)N1CC[C@H](C1)O2 ?
rCAG RNA binder: 2

What do the screens show for `O=C1NC(=S)N/C1=C/c1cccn1-c1ccc([N+](=O)[O-])cc1`?
rCAG RNA binder: 29; TAAR1 ag: 0; HCV core dimer: 59*; HCV NS3 hel inh: 27; TAAR1 antag: 13

How did CCCC[C@@H]1C(=O)N2N=Cc3cc(C)c(C)cc3[C@H]2N2N=Cc3cc(C)c(C)cc3[C@@H]12 do in these assays?
rCAG RNA binder: 9

How did O=C(CC(=O)c1ccccc1)CC(O)(C=Cc1ccccc1)c1ccccc1 (stereo not drawn) do in these assays?
rCAG RNA binder: 6; TAAR1 ag: 7; TAAR1 antag: 51*

How did O=C(CSc1ccc(Cl)cc1)c1ccco1 do in these assays?
HCV core dimer: 49*; HCV NS3 hel inh: 9

Results for CCSC1=C(C#N)C(c2ccccc2Cl)C(C(=O)c2cccs2)C(O)(C(F)(F)F)N1 (stereo not drawn) ?
rCAG RNA binder: -4; TAAR1 ag: 0; HCV core dimer: 5; HCV NS3 hel inh: -3; TAAR1 antag: -11

Results for O=C(OCC(=O)N1CCOCC1)c1ccccc1SCC(=O)N1CCCC1 ?
rCAG RNA binder: -2; TAAR1 ag: 4; HCV core dimer: -5; HCV NS3 hel inh: 1; TAAR1 antag: 2

How did OC(CNCCc1ccc(Cl)cc1)COc1ccc2ccccc2c1 (stereo not drawn) do in these assays?
rCAG RNA binder: 12; TAAR1 ag: 42*; HCV NS3 hel inh: -26; TAAR1 antag: 13

How did CCOc1ccc(-c2cccc(NS(=O)(=O)c3cc([N+](=O)[O-])ccc3Cl)c2)nn1 do in these assays?
rCAG RNA binder: 40*; TAAR1 ag: -3; HCV core dimer: 13; TAAR1 antag: -13

How did O[C@H](COc1ccc(F)cc1)CN1CCC(C(O)(c2ccccc2)c2ccccc2)CC1 do in these assays?
rCAG RNA binder: 0

How did COC(=O)C1CN(Cc2ccc(F)cc2)CCS(=O)(=O)N1Cc1cn(Cc2ccc(C)cc2)nn1 (stereo not drawn) do in these assays?
rCAG RNA binder: 2

What do the screens show for `Cc1ccccc1NC(=O)c1cc(-c2ccco2)nc2ccccc12`?
rCAG RNA binder: 5; TAAR1 ag: 7; TAAR1 antag: 60*

What do the screens show for `O=C(Nc1ccc(Cl)c(Cl)c1)Nc1nc(-c2ccccc2)cs1`?
rCAG RNA binder: 24; TAAR1 ag: 13; HCV core dimer: 8; HCV NS3 hel inh: 2; TAAR1 antag: 18

What do the screens show for `O=C(Nc1cccc(C(=O)Nc2cccc(Br)c2)c1)c1ccccc1`?
rCAG RNA binder: 12; TAAR1 ag: 16; HCV core dimer: 23; HCV NS3 hel inh: -4; TAAR1 antag: 62*

How did O=C(C1CCCN(c2ncnc3c2nc2n3CCCCC2)C1)N1CCN(c2ccc(Cl)cc2)CC1 (stereo not drawn) do in these assays?
rCAG RNA binder: 1; TAAR1 ag: 38*; HCV core dimer: 15; HCV NS3 hel inh: -19; TAAR1 antag: 77*

What do the screens show for `CCCCOCCCNC(=O)C[C@H]1C[C@@]2(C(=O)OC)C(=C[C@H](COCc3ccccc3)O[C@@H]2C)N(Cc2ccco2)C1=O`?
rCAG RNA binder: 4

How did CC(C)(C)OC(=O)NCCCCCNC(=O)c1nc[nH]c1C(=O)NCCCCCNC(=O)OC(C)(C)C do in these assays?
rCAG RNA binder: -8; TAAR1 ag: 21; TAAR1 antag: 69*

How did C=CCNC(=S)N(C)[C@H]1C[C@H]2c3[nH]c4cccc(-c5cccc(F)c5)c4c3CCN2C(=O)[C@H]1[C@H](C)O do in these assays?
rCAG RNA binder: 5

Results for CCC1(c2ccc(F)cc2)NC(=O)N(CC(=O)N2CCc3ccccc32)C1=O (stereo not drawn) ?
rCAG RNA binder: 5; TAAR1 ag: 68*; TAAR1 antag: 24

Results for CCOC(=O)[C@]12CCCC3=C1N(CCC3)C(=O)[C@@H](CC(=O)NCc1ccc(OC)c(OC)c1)C2 ?
rCAG RNA binder: -1
